{"source": "ChEMBL document CHEMBL4229344", "about": "(Eur J Med Chem, 2018)", "key": {"[1]": {"target": "Serine/threonine-protein kinase Sgk1 (Homo sapiens) (UniProt O00141)", "sequence (O00141 whole entry, the tested form may be a part)": "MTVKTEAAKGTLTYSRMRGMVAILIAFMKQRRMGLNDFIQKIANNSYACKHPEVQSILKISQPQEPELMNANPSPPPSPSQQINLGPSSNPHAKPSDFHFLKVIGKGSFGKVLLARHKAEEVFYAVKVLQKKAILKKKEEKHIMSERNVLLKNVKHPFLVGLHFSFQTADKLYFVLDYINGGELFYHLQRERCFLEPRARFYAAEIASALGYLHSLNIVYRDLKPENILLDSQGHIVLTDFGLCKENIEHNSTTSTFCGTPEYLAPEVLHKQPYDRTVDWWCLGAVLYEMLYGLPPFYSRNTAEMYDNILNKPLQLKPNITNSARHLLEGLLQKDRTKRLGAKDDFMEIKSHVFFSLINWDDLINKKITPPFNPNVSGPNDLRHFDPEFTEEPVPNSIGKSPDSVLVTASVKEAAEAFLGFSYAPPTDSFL", "assay": "Binding affinity to wild-type human partial length SGK (I60 to L431 residues) expressed in mammalian expression system assessed as residual binding level at 1 uM by Kinomescan method relative to control"}, "[2]": {"target": "Serine/threonine-protein kinase LATS1 (Homo sapiens) (UniProt O95835)", "assay": "Binding affinity to wild-type human partial length LATS1 (Q678 to V1130 residues) expressed in bacterial expression system assessed as residual binding level at 1 uM by Kinomescan method relative to control"}, "[3]": {"test_system": "Tyrosine-protein kinase ABL1 (Homo sapiens), P00519 [Y253F]", "assay": "Binding affinity to human phosphorylated ABL1 Y253F mutant (S229 to K512 residues) expressed in mammalian expression system assessed as residual binding level at 1 uM by Kinomescan method relative to control", "summary_of_the_method": "(§1)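 Single-concentration (1 μM) competition-binding screen run by KINOMEscan against a panel of 468 purified kinases and mutants. The read-out is the relative binding activity of the test compound to each kinase.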"}, "[4]": {"test_system": "Proto-oncogene tyrosine-protein kinase receptor Ret (Homo sapiens), P07949 [V804M]", "sequence (P07949 whole entry V804M, the tested form may be a part)": "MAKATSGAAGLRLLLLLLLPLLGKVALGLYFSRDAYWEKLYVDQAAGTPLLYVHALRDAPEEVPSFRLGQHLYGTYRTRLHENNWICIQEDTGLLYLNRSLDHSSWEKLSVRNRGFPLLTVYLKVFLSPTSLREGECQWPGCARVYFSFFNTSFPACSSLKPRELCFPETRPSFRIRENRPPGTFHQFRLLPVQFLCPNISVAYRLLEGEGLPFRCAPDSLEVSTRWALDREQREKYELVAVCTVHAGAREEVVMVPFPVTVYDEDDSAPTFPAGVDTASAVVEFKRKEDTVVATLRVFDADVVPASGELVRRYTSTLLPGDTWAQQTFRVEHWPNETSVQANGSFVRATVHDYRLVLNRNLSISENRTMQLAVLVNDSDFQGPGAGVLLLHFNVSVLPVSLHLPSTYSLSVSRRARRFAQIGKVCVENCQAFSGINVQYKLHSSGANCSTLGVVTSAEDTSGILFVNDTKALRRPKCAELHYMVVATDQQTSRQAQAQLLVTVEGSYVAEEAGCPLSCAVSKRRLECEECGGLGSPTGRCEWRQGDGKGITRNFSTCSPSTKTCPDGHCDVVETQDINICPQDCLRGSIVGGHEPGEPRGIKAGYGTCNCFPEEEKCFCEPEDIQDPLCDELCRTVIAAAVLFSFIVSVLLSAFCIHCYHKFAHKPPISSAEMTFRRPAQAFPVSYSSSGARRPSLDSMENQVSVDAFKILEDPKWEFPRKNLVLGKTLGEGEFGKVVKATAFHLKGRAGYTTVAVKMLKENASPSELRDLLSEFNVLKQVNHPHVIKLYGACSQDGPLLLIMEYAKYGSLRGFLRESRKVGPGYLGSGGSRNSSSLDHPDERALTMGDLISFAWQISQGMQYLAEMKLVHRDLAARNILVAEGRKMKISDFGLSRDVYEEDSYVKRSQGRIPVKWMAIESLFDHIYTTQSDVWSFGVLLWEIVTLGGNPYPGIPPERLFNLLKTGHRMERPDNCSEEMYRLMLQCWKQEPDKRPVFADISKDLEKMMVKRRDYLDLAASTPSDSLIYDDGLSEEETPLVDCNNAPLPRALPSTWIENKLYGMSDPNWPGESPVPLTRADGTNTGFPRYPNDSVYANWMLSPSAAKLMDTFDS", "assay": "Binding affinity to human partial length RET V804M mutant (E713 to D1014 residues) expressed in bacterial expression system assessed as residual binding level at 1 uM by Kinomescan method relative to control", "summary_of_the_method": "(§2)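 Kinome-wide single-concentration binding screen (KINOMEscan) at 1 μM against a panel of 468 purified kinases and mutants. Read-out is relative binding of each kinase compared with control. Selectivity across the panel was summarised as an S(10) score.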"}, "[5]": {"test_system": "Mast/stem cell growth factor receptor Kit (Homo sapiens), P10721 [L576P]", "assay": "Binding affinity to human partial length KIT L576P mutant (Y545 to D952 residues) expressed in bacterial expression system assessed as residual binding level at 1 uM by Kinomescan method relative to control", "summary_of_the_method": "as §2"}, "[6]": {"target": "Fibroblast growth factor receptor 3 (Homo sapiens) (UniProt P22607)", "assay": "Binding affinity to wild-type human partial length FGFR3 (R442 to S771 residues) expressed in bacterial expression system assessed as residual binding level at 1 uM by Kinomescan method relative to control"}, "[7]": {"target": "Cyclin-dependent kinase 11B (Homo sapiens) (UniProt P21127)", "assay": "Binding affinity to wild-type human partial length CDC2L1 (P353 to G692 residues) expressed in bacterial expression system assessed as residual binding level at 1 uM by Kinomescan method relative to control", "summary_of_the_method": "(§3)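 Kinome-wide competition binding screen against a panel of 468 purified kinases/mutants, with the test compound at a single concentration of 1 μM. Read-out is the relative binding activity of each kinase in the presence of compound.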"}, "[8]": {"target": "Tyrosine-protein kinase receptor TYRO3 (Homo sapiens) (UniProt Q06418)", "assay": "Binding affinity to wild-type human partial length TYRO3 (S497 to T814 residues) expressed in bacterial expression system assessed as residual binding level at 1 uM by Kinomescan method relative to control"}, "[9]": {"assay": "MRT (0 to t) in Sprague-Dawley rat at 1 mg/kg, iv", "assay_type": "ADME, organism-based", "settings": "in vivo"}, "[10]": {"target": "Serine/threonine-protein kinase TAO2 (Homo sapiens) (UniProt Q9UL54)", "assay": "Binding affinity to wild-type human partial length TAOK2 (M1 to A320 residues) expressed in mammalian expression system assessed as residual binding level at 1 uM by Kinomescan method relative to control"}, "[11]": {"target": "Muscle, skeletal receptor tyrosine-protein kinase (Homo sapiens) (UniProt O15146)", "assay": "Binding affinity to wild-type human partial length MUSK (M553 to V869 residues) expressed in bacterial expression system assessed as residual binding level at 1 uM by Kinomescan method relative to control"}, "[12]": {"target": "Cyclin-dependent kinase 7 (Homo sapiens) (UniProt P50613)", "assay": "Binding affinity to wild-type human full length CDK7 (M1 to L344 residues) expressed in mammalian expression system assessed as residual binding level at 1 uM by Kinomescan method relative to control", "summary_of_the_method": "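KINOMEscan competition binding against 468 purified kinases/mutants, test compound at 1 µM; residual binding relative to control.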"}, "[13]": {"target": "Casein kinase I isoform delta (Homo sapiens) (UniProt P48730)", "sequence (P48730 whole entry, looked up, the tested form may be a part, canonical isoform)": "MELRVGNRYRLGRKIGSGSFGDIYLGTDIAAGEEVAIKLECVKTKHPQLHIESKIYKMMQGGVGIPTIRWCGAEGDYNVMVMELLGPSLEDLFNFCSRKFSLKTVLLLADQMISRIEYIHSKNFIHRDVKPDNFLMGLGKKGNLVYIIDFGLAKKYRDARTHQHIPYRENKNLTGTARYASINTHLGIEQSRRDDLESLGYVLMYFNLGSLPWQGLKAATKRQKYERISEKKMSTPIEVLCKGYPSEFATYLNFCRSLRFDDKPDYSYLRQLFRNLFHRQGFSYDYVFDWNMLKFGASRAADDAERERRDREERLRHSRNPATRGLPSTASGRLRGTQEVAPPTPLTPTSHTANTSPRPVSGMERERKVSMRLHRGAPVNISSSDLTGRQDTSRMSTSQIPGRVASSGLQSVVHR", "assay": "Binding affinity to wild-type human full length CSNK1D (M1 to K409 residues) expressed in bacterial expression system assessed as residual binding level at 1 uM by Kinomescan method relative to control", "summary_of_the_method": "as §1"}, "[14]": {"target": "Ephrin type-A receptor 7 (Homo sapiens) (UniProt Q15375)", "sequence (Q15375 28-998 limits assumed)": "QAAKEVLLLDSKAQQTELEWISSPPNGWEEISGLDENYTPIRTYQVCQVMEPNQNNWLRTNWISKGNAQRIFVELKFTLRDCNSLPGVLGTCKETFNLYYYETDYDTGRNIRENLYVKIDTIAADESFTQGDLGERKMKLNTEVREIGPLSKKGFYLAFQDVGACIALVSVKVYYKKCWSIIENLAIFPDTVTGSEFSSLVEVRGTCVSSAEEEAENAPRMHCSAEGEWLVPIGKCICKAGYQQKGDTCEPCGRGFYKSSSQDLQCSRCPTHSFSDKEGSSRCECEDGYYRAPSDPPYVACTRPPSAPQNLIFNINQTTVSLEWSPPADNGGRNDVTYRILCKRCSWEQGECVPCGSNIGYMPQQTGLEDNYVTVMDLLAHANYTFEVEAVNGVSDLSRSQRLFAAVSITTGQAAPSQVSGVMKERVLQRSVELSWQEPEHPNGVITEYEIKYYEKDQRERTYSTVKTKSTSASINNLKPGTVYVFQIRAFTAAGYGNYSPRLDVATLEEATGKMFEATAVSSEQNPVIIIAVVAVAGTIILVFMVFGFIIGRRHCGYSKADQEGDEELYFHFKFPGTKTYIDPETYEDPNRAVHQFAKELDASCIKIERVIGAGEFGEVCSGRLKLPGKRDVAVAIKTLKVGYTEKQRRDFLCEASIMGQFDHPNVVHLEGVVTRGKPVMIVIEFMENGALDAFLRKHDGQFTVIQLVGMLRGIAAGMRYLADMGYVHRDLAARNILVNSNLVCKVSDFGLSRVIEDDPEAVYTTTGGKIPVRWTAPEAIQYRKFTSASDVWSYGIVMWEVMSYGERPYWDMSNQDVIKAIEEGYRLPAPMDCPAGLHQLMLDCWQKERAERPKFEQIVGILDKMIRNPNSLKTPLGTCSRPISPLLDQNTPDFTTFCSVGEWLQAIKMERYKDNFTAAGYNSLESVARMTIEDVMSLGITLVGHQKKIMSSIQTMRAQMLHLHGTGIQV", "assay": "Binding affinity to wild-type human partial length EPHA7 (Y608 to S912 residues) expressed in bacterial expression system assessed as residual binding level at 1 uM by Kinomescan method relative to control"}, "[15]": {"target": "Macrophage colony-stimulating factor 1 receptor (Homo sapiens) (UniProt P07333)", "assay": "Binding affinity to wild-type human partial length autoinhibited CSF1R (Y538 to S939 residues) expressed in mammalian expression system assessed as residual binding level at 1 uM by Kinomescan method relative to control"}, "[16]": {"target": "G protein-coupled receptor kinase 3 (Homo sapiens) (UniProt P35626)", "assay": "Binding affinity to wild-type human full length GRK3 (M1 to L688 residues) expressed in mammalian expression system assessed as residual binding level at 1 uM by Kinomescan method relative to control", "summary_of_the_method": "as §1"}, "[17]": {"target": "Death-associated protein kinase 1 (Homo sapiens) (UniProt P53355)", "assay": "Binding affinity to wild-type human partial length DAPK1 (M1 to F296 residues) expressed in bacterial expression system assessed as residual binding level at 1 uM by Kinomescan method relative to control"}, "[18]": {"target": "Tyrosine-protein kinase receptor Tie-1 (Homo sapiens) (UniProt P35590)", "sequence (P35590 whole entry, the tested form may be a part)": "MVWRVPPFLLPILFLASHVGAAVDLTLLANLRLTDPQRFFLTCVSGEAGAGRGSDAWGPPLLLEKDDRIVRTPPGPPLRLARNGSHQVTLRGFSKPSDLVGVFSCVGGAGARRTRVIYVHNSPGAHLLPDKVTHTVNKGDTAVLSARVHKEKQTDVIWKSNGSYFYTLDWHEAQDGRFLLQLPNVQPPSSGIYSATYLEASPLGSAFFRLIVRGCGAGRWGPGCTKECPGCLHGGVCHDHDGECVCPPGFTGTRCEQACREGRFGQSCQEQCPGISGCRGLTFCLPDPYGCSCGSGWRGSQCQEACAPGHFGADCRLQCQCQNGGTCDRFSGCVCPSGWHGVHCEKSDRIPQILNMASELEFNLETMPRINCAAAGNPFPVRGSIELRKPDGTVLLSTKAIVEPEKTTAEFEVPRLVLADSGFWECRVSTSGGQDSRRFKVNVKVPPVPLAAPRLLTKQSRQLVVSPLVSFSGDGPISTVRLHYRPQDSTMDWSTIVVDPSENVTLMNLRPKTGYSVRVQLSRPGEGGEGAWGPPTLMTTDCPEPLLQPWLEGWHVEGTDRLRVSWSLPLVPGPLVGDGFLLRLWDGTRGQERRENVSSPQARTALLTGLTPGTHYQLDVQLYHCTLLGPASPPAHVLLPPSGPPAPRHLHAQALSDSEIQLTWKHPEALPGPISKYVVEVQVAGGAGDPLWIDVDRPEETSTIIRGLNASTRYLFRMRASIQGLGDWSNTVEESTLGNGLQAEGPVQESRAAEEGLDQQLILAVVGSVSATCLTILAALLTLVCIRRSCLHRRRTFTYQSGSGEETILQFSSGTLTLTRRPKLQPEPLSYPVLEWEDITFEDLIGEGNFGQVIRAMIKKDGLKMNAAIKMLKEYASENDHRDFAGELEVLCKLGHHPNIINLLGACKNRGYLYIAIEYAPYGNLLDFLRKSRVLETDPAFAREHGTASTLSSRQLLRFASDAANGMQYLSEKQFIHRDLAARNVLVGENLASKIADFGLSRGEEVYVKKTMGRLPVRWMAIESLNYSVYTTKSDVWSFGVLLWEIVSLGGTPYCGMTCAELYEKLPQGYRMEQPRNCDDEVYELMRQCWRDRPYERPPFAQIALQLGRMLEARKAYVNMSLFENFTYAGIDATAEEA", "assay": "Binding affinity to wild-type human partial length TIE1 (T819 to A1138 residues) expressed in bacterial expression system assessed as residual binding level at 1 uM by Kinomescan method relative to control"}, "[19]": {"test_system": "Receptor-type tyrosine-protein kinase FLT3 (Homo sapiens), P36888 [R834Q]", "assay": "Binding affinity to human partial length FLT3 R834Q mutant (V592 to Y969 residues) expressed in mammalian expression system assessed as residual binding level at 1 uM by Kinomescan method relative to control", "summary_of_the_method": "as §2"}, "[20]": {"target": "Mitogen-activated protein kinase 10 (Homo sapiens) (UniProt P53779)", "sequence (P53779 whole entry, the tested form may be a part)": "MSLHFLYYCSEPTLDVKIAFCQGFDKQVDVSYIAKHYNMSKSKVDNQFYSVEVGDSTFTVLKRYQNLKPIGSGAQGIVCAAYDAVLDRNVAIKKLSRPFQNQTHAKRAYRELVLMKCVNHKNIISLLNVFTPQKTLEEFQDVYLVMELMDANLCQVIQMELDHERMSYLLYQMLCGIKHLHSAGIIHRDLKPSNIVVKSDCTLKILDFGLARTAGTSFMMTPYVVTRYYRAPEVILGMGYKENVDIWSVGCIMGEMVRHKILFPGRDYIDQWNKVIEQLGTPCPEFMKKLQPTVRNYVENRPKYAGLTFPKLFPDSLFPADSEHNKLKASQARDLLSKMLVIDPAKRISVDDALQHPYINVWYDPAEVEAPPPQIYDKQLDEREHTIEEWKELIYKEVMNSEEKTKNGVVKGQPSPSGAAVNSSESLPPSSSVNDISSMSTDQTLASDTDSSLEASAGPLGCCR", "assay": "Binding affinity to wild-type human partial length JNK3 (V28 to Q422 residues) expressed in mammalian expression system assessed as residual binding level at 1 uM by Kinomescan method relative to control", "summary_of_the_method": "as §3"}, "[21]": {"target": "LIM domain kinase 1 (Homo sapiens) (UniProt P53667)", "assay": "Binding affinity to wild-type human full length LIMK1 (M1 to D647 residues) expressed in bacterial expression system assessed as residual binding level at 1 uM by Kinomescan method relative to control", "summary_of_the_method": "as §1"}, "[22]": {"target": "Ribosomal protein S6 kinase beta-1 (Homo sapiens) (UniProt P23443)", "sequence (P23443 whole entry, looked up, the tested form may be a part)": "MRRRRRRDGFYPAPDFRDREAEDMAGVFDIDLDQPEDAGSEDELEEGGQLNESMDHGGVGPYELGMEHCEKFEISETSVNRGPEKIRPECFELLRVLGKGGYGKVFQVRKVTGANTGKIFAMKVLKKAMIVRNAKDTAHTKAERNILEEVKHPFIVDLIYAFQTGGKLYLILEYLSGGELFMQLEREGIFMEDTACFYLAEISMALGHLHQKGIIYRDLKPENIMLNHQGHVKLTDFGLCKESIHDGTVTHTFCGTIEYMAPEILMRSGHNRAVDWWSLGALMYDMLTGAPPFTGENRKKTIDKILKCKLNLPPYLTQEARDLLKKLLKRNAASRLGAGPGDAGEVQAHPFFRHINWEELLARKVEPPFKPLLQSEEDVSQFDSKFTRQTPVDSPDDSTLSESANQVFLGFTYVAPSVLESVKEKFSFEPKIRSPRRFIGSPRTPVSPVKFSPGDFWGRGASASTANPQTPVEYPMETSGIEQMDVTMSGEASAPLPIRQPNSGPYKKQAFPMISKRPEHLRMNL", "assay": "Binding affinity to wild-type human partial length S6K1 (M1 to S421 residues) expressed in mammalian expression system assessed as residual binding level at 1 uM by Kinomescan method relative to control"}, "[23]": {"target": "CDK4/Cyclin D3 (Homo sapiens) (UniProt P11802+P30281)", "assay": "Binding affinity to wild-type human full length CDK4/cyclinD3 (M1 to E303 residues) expressed in mammalian expression system assessed as residual binding level at 1 uM by Kinomescan method relative to control", "summary_of_the_method": "as §1"}}, "data": [{"smiles": "Cc1ccc(NC(=O)c2ccc(CN(CCN(C)C)C(=O)c3cccnc3)cc2)cc1Nc1nccc(-c2cccnc2)n1", "values": [{"measurement": "Activity", "setting": "[1]", "value": 100, "unit": "%"}, {"measurement": "Activity", "setting": "[2]", "value": 98, "unit": "%"}, {"measurement": "Activity", "setting": "[3]", "value": 90, "unit": "%"}, {"measurement": "Activity", "setting": "[4]", "value": 96, "unit": "%"}, {"measurement": "Activity", "setting": "[5]", "value": 0.6, "unit": "%"}, {"measurement": "Activity", "setting": "[6]", "value": 100, "unit": "%"}, {"measurement": "Activity", "setting": "[7]", "value": 91, "unit": "%"}, {"measurement": "Activity", "setting": "[8]", "value": 85, "unit": "%"}, {"measurement": "MRT last", "setting": "[9]", "value": 53.5, "unit": "min"}, {"measurement": "Activity", "setting": "[10]", "value": 77, "unit": "%"}, {"measurement": "Activity", "setting": "[11]", "value": 100, "unit": "%"}, {"measurement": "Activity", "setting": "[12]", "value": 91, "unit": "%"}, {"measurement": "Activity", "setting": "[13]", "value": 95, "unit": "%"}, {"measurement": "Activity", "setting": "[14]", "value": 100, "unit": "%"}, {"measurement": "Activity", "setting": "[15]", "value": 100, "unit": "%"}, {"measurement": "Activity", "setting": "[16]", "value": 98, "unit": "%"}, {"measurement": "Activity", "setting": "[17]", "value": 96, "unit": "%"}, {"measurement": "Activity", "setting": "[18]", "value": 93, "unit": "%"}, {"measurement": "Activity", "setting": "[19]", "value": 90, "unit": "%"}, {"measurement": "Activity", "setting": "[20]", "value": 48, "unit": "%"}, {"measurement": "Activity", "setting": "[21]", "value": 100, "unit": "%"}, {"measurement": "Activity", "setting": "[22]", "value": 100, "unit": "%"}, {"measurement": "Activity", "setting": "[23]", "value": 100, "unit": "%"}]}]}
